Assay [1] can be described thus: hit retest on RPL19A-GFP reporter strain – cell-based, S. cerevisiae, flow cytometry, cherry picks, mother/daughter gates, confirmation (AID 2270;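 active means GFP response below 50% of the DMSO control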). Particulars: 3 h, at 10 µM, stronger effect = lower value, 100 = same GFP as DMSO wells. A general note: Flow cytometry measures light scatter and fluorescence of single cells or particles in a stream.
The nature of assay [2]: yeast TOR pathway reporter LAP4-GFP change – cell-based, cherry picks, flow cytometry, mother/daughter gates, confirmation (AID 2271;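 active means GFP response above 150% of the DMSO control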;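 further: ratio of sample to DMSO plate mean so 100% equals DMSO level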). The settings on record: S. cerevisiae LAP4-GFP strain, 3 h, at 10 µM, stronger effect = higher value, 100 means same as DMSO control. The method, boiled down: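 material = Alexa 633-stained baker's yeast GFP-fusion strain | amount = 0.2 OD600 cells | schedule = 30 °C, 3 h compound incubation, rotating | signal = GFP by flow cytometry | measure = per-gate (all, mother, daughter) GFP response vs DMSO | controls = positive rapamycin (400 ng/mL), negative DMSO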

Assay [3] in a line: TOR pathway reporter MEP2-GFP, retest of hits – S. cerevisiae, flow cytometry GFP, cherry picks, confirmation (AID 2272;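 active means GFP response above 150% of the DMSO control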;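 further: ratio of well signal to plate DMSO mean so 100% equals DMSO level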). Particulars: S. cerevisiae MEP2-GFP strain, 3 h, at 10 µM, stronger effect = higher value.
Assay [4] can be described thus: yeast AGP1-GFP fluorescence change, single-dose – cell-based, flow cytometry, S. cerevisiae, cherry picks, confirmation (AID 2273).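 Further: median GFP channel fluorescence over the whole cell population gate.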 Particulars: S. cerevisiae AGP1-GFP strain, 3 h, at 10 µM.
A short description of assay [5]: TOR pathway CIT2 reporter hit retest – S. cerevisiae, GFP fusion, cherry picks, mother/daughter gates, confirmation (AID 2274). Particulars: S. cerevisiae CIT2-GFP strain, flow cytometry, 3 h, at 10 µM, stronger effect = higher value.
[6] abbreviates: measured here: daughter cell gate.
Where [7] appears, read: measured here: mother cell gate.
The mark [8] stands for this setting: measured here: daughter cell gate response.
The mark [9] stands for this setting: measured here: mother cell gate response.

Results on 13 molecules are retold here after PubChem BioAssay.

The structures appear in SMILES notation. Active and inactive are the calls of the source.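 How the source made its calls, unless noted: active means GFP response above 150% of the DMSO level; inconclusive means fewer than 70 events counted for a yeast strain; inactive means the rest.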

Consider `Cc1sc(NC(=O)c2cccs2)nc1-c1ccccc1`, for which the GFP response vs DMSO was 106% (inactive) in assay [1], 95.7% in assay [1] (setting [6]), 105% in assay [1] (setting [7]) and 109% (inactive) in assay [3]. Moreover, the figures for the GFP response relative to DMSO in assay [2], in assay [2] (setting [8]) and in assay [2] (setting [9]) were 110% (inactive), 106% and 112%, respectively. Besides, the GFP response, % of DMSO in assay [4] is 97.5% (inactive); in assay [5] it was 95.9% (inactive); in assay [5] (setting [6]) it was 93.8%; in assay [5] (setting [7]), 95.6%.
As to `Cc1n[nH]c(C)c1N1C(=O)c2cccc3cc(Br)cc(c23)C1=O`, the GFP response vs DMSO in assay [1] is 95.2% (inactive); in assay [1] (setting [6]) it was 95.9%; in assay [1] (setting [7]), 97%; in assay [3], 99% (inactive). Further, the GFP response relative to DMSO was 99.5% (inactive) in assay [2], 99.1% in assay [2] (setting [8]) and 99.4% in assay [2] (setting [9]). In addition, the GFP response, % of DMSO in assay [4] is 105% (inactive); in assay [5], 102% (inactive); in assay [5] (setting [6]) it was 101%; in assay [5] (setting [7]), 99.3%.
Consider `CN(O)/C=c1/ccc2c(n1)C(=O)C=CC=2`, for which the GFP response vs DMSO in assay [1] was 105% (inactive); in assay [1] (setting [6]) it was 108%; in assay [1] (setting [7]), 100%; in assay [3], 115% (inactive). Besides, the GFP response relative to DMSO in assay [2] is 192% (active); in assay [2] (setting [8]), 170%; in assay [2] (setting [9]), 188%. The GFP response, % of DMSO in assay [4] was 93.2% (inactive); in assay [5] it was 167% (active); in assay [5] (setting [6]), 150%; in assay [5] (setting [7]), 161%.
For `Cc1nc(SC2CC(=O)N(c3ccccc3)C2=O)nc2c1CCCC2` (stereo not drawn), the GFP response vs DMSO in assay [1] is 95.4% (inactive); in assay [1] (setting [6]), 95.9%; in assay [1] (setting [7]), 95.8%; in assay [3] it was 96.2% (inactive). The GFP response relative to DMSO in assay [2] is 97.9% (inactive); in assay [2] (setting [8]), 97.6%; in assay [2] (setting [9]), 97.2%. The GFP response, % of DMSO in assay [4] is 93.1% (inactive); in assay [5], 101% (inactive); in assay [5] (setting [6]), 101%; in assay [5] (setting [7]) it was 99.7%.
As for `CCOC(=O)c1sc(NC(=O)c2ccc3ncsc3c2)nc1C`, the GFP response vs DMSO in assay [1] was 98% (inactive); in assay [1] (setting [6]), 95%; in assay [1] (setting [7]) it was 94.8%; in assay [3], 110% (inactive). The GFP response relative to DMSO is 95.3% (inactive) in assay [2], 96% in assay [2] (setting [8]) and 93.4% in assay [2] (setting [9]). In addition, the GFP response, % of DMSO in assay [4] was 96.4% (inactive); in assay [5], 98.6% (inactive); in assay [5] (setting [6]), 95.8%; in assay [5] (setting [7]) it was 93.8%.
For `Cc1ccc(C(C[N+](=O)[O-])Sc2ccc(N)cc2)cc1` (stereo not drawn), the GFP response vs DMSO in assay [1] was 95.6% (inactive); in assay [1] (setting [6]) it was 98.4%; in assay [1] (setting [7]) it was 94.8%; in assay [3], 109% (inactive). In addition, the figures for the GFP response relative to DMSO in assay [2], in assay [2] (setting [8]) and in assay [2] (setting [9]) were 135% (inactive), 133% and 140%, respectively. The GFP response, % of DMSO was 89.6% (inactive) in assay [4], 98.3% (inactive) in assay [5], 103% in assay [5] (setting [6]) and 95% in assay [5] (setting [7]).
In the case of `O=C(C1CCN(Cc2nc(Cc3cccc(F)c3)no2)CC1)N1CCOCC1`, the GFP response vs DMSO in assay [1] is 99.5% (inactive); in assay [1] (setting [6]), 99%; in assay [1] (setting [7]), 99.8%; in assay [3], 100% (inactive). For the same molecule, the GFP response relative to DMSO in assay [2] is 96.2% (inactive); in assay [2] (setting [8]), 100%; in assay [2] (setting [9]) it was 97.2%. Further, the GFP response, % of DMSO in assay [4] was 103% (inactive); in assay [5], 100% (inactive); in assay [5] (setting [6]), 99.7%; in assay [5] (setting [7]), 102%.
On to `FC(F)(F)c1cc(-c2cccs2)nc2cc(-c3cccs3)nn12`, for which the GFP response vs DMSO in assay [1] is 103% (inactive); in assay [1] (setting [6]), 102%; in assay [1] (setting [7]), 102%; in assay [3], 103% (inactive). The GFP response relative to DMSO in assay [2] was 97% (inactive); in assay [2] (setting [8]), 97.5%; in assay [2] (setting [9]) it was 97.3%. In addition, the GFP response, % of DMSO in assay [4] was 95.1% (inactive); in assay [5], 93% (inactive); in assay [5] (setting [6]), 92%; in assay [5] (setting [7]) it was 94.4%.
Take `O=C(c1ccc(Cl)cc1)N1CCN(c2cccc3[nH]ccc23)CC1`: the GFP response vs DMSO in assay [1] is 94.6% (inactive); in assay [1] (setting [6]), 94.1%; in assay [1] (setting [7]), 93.1%; in assay [3] it was 105% (inactive). In addition, the GFP response relative to DMSO in assay [2] was 108% (inactive); in assay [2] (setting [8]), 107%; in assay [2] (setting [9]), 105%. Besides, the GFP response, % of DMSO in assay [4] was 91.9% (inactive); in assay [5], 96.9% (inactive); in assay [5] (setting [6]) it was 99.1%; in assay [5] (setting [7]) it was 95%.
With `CCOC(=O)c1ccc(NC(=O)c2nc(S(=O)(=O)Cc3ccccc3)ncc2Cl)cc1`, the GFP response vs DMSO in assay [1] is 99.5% (inactive); in assay [1] (setting [6]), 99%; in assay [1] (setting [7]), 98.9%; in assay [3] it was 102% (inactive). In addition, the GFP response relative to DMSO in assay [2] was 93.8% (inactive); in assay [2] (setting [8]), 95.6%; in assay [2] (setting [9]), 95.2%. Further, the GFP response, % of DMSO in assay [4] was 101% (inactive); in assay [5], 97.8% (inactive); in assay [5] (setting [6]) it was 94.8%; in assay [5] (setting [7]), 97.7%.
In the case of `CCOc1ccccc1NC(=O)c1nc(S(=O)(=O)Cc2ccccc2)ncc1Cl`, the GFP response vs DMSO was 97.8% (inactive) in assay [1], 99.8% in assay [1] (setting [6]), 97.1% in assay [1] (setting [7]) and 103% (inactive) in assay [3]. Moreover, the GFP response relative to DMSO in assay [2] is 94.1% (inactive); in assay [2] (setting [8]), 96%; in assay [2] (setting [9]) it was 95.4%. Besides, the GFP response, % of DMSO is 106% (inactive) in assay [4], 98.6% (inactive) in assay [5], 101% in assay [5] (setting [6]) and 97.1% in assay [5] (setting [7]).
For `CCCCNC(=O)c1ccc2c(SCC(=O)O)c3c(nc2c1)CCCC3`, the GFP response vs DMSO in assay [1] is 98.7% (inactive); in assay [1] (setting [6]) it was 96.7%; in assay [1] (setting [7]), 99%; in assay [3] it was 99.5% (inactive). For the same molecule, the GFP response relative to DMSO in assay [2] is 101% (inactive); in assay [2] (setting [8]), 104%; in assay [2] (setting [9]), 97.5%. The GFP response, % of DMSO in assay [4] was 98% (inactive); in assay [5], 97.8% (inactive); in assay [5] (setting [6]), 98.3%; in assay [5] (setting [7]), 98%.
For the molecule `Cc1ccn2c(NC(=O)c3ccco3)c(-c3ccccc3)nc2c1`, the GFP response vs DMSO is 98.6% (inactive) in assay [1], 100% in assay [1] (setting [6]), 96.6% in assay [1] (setting [7]) and 107% (inactive) in assay [3]. Moreover, the GFP response relative to DMSO in assay [2] was 96.7% (inactive); in assay [2] (setting [8]) it was 96%; in assay [2] (setting [9]), 96.1%. In addition, the GFP response, % of DMSO in assay [4] was 94.8% (inactive); in assay [5], 103% (inactive); in assay [5] (setting [6]) it was 103%; in assay [5] (setting [7]), 101%.
